Bioassay records: PubChem BioAssay, several laboratories
Rows were chosen to be rich in hits. Some 2.8% of all compounds tested hit in one or more screens of this group.
Wee1 degr inh: inhibitors of human Wee1 degradation. P30291. HeLa Luc-Wee1K328M stability, luciferase luminescence; 100% = proteasome inhibitor MG132 effect. reporter increase, % at 5 µM. 1.2% of 220,000 active. AID 1321;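 active means activation above the mean of all tested compounds plus 3 SD, set per screening run, cut at about 8.8% in these data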;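 further: cells exposed to compound for 20 h before luminescence read; 0% = DMSO alone and 100% = MG132 at 30 µM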
14-3-3 Bad inh: disrupts binding of bovine 14-3-3 zeta to phospho-Bad peptide; 0.71% of 220,000 active; P63103; TR-FRET 14-3-3zeta/Dy647-pBad peptide displacement, 1 h; inhibition, % at 21.7 µM;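 active means inhibition above about 70%, limit read from the data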;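 further: 0% = full 14-3-3 plus peptide FRET controls and 100% = background without 14-3-3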
Target sequence (P63103 whole entry, looked up): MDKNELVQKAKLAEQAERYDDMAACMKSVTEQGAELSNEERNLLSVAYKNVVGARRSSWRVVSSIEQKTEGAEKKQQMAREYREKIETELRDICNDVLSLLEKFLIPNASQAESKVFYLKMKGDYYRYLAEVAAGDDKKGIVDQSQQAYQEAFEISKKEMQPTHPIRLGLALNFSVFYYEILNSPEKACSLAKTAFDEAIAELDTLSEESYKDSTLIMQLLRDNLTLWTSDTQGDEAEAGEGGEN
RBBP9 inh: blocks human serine hydrolase RBBP9. O75884. recombinant RBBP9, FP-Rh probe fluorescence polarization. inhibition, % at 7.94 µM. 0.2% of 220,000 active;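 active means inhibition above the campaign mean of all tested compounds plus 3 SD, cut at about 14% in these data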;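 further: plate controls were DMSO wells with RBBP9 for no effect and wells lacking RBBP9 protein for full effect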
Target sequence (O75884 whole entry, looked up): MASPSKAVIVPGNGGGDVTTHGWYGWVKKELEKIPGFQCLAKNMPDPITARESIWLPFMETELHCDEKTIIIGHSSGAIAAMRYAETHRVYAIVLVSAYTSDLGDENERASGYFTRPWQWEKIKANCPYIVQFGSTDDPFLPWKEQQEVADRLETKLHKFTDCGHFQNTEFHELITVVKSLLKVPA
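Assay system: recombinant human RBBP9; Reagent: Serine-hydrolase probe FP-Rh, 375 nM pre-mixing; Doses: 7.94 µM single dose, 0.794% DMSO; Incubation: 30 min then 45 min, 25 °C; Detection: fluorescence polarization (mP), excitation 525 nm, emission 598 nm; Evaluation: percent inhibition from mP, scaled between DMSO and no-protein wells.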
eIF4E-4G inh: inhibitors of eIF4E and eIF4G interaction in translation initiation; TR-FRET eIF4E-eIF4GI(517-606) binding, 2 h; inhibition, % at 21.7 µM; 0.37% of 220,000 active; AID 782;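 further: 0% = full FRET control wells and 100% = background wells lacking eIF4GI fragment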
p47phox inh: blocks human p47phox regulatory protein of NADPH oxidases. P14598. p47phox/p22phox peptide binding, fluorescence polarization, 2 h. inhibition, % at 24.7 µM. 0.53% of 220,000 active;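 further: 0% = p47phox with labelled peptide and 100% = labelled peptide alone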
RBBP9 confirm: human RBBP9 inhibition, confirmation; shares compounds with RBBP9 inh; recombinant RBBP9, FP-Rh probe fluorescence polarization; inhibition, % at 7.94 µM; 36% of 410 active;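 active means inhibition above the hit cutoff derived for the primary screen, cut at about 15% in these data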;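 further: 0% = RBBP9 with DMSO and 100% = wells lacking RBBP9 protein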
An asterisk follows results filed as active; nt = not tested or not shown.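 How the source made its calls, unless noted: active means inhibition above about 30% (limit read from the data); inactive means the rest.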

SMILES	Wee1 degr inh	14-3-3 Bad inh	RBBP9 inh	eIF4E-4G inh	p47phox inh	RBBP9 confirm
CCOc1cc(C(N)=O)cc(Br)c1OCc1ccccc1	2.0	-8.9	-6.1	-4.8	-8.7	nt
C/C=C/c1ccc(OCCCCOc2ccccc2C(C)=O)c(OC)c1	-0.4	-2.2	-0.5	3.5	-6.9	nt
CCOc1ccc(S(=O)(=O)Nc2cc(Sc3ncn[nH]3)c3oc(=O)sc3c2)cc1	2.1	11.4	22.1*	-2.4	-10.8	20.1*
O=C(CC1Nc2cccc3cccc(c23)NC1=O)Nc1ccccc1 (stereo unspecified)	0.0	2.0	16.1*	7.8	-10.8	11.6
CCOC(=O)c1nc2sc3c(c2c(=O)[nH]1)CCC(C)C3 (stereo unspecified)	-2.2	7.0	15.7*	-10.6	-9.1	1.3
CN(C(=S)Nc1ccc(F)cc1)C1(c2ccccc2Cl)CCCCC1=O (stereo unspecified)	-0.5	0.0	-4.3	2.3	-7.0	nt
CNS(=O)(=O)c1cccc(C(=O)OCC(=O)Nc2ccccc2OC(F)F)c1	-1.5	-11.1	-7.2	-1.4	-15.9	nt
CCOC(=O)COc1cc(N2C(=O)CSCC2=O)c(Cl)cc1Cl	-3.0	-3.7	0.9	-0.9	-8.3	nt
O=C(COC(=O)/C=C/c1ccc(Cl)cc1)NCCc1ccccc1	-1.9	13.8	16.6*	5.4	-3.2	-0.8
Cn1c(Cn2cnc([N+](=O)[O-])n2)nnc1SCC(=O)Nc1ccccc1	6.8	-0.9	-10.0	6.6	-12.6	nt
O=C(CSc1nc(-c2ccccc2)cc(=O)[nH]1)N1CCc2ccccc21	-1.1	6.0	15.8*	2.9	-8.9	0.2
CCOC(=O)C1CCCN(C(=S)Nc2ccc(F)cc2)C1 (stereo unspecified)	-1.9	-5.5	23.2*	1.9	1.0	0.2
O=C(Nc1ccc(-n2nncc2-c2ccco2)cc1)c1cccc(F)c1	-1.9	7.2	-8.4	-0.1	-21.5	nt
CC(C)C(=O)N(c1ccc2oc(=O)sc2c1)S(=O)(=O)c1ccccc1	2.6	-3.2	-4.7	-15.9	-3.6	nt
COC(=O)c1nn(-c2ccccc2)c(=O)cc1Sc1ccc(Cl)cc1	0.5	-2.8	0.0	1.5	-13.4	nt
CCOc1ccccc1NC(=O)CSc1nnc2ccc(-c3cccnc3)nn12	6.7	-1.7	15.3*	1.4	0.8	9.2
COc1cc(/C=N/Nc2ccc(F)cc2F)cc(OC)c1O	3.0	-22.3	17.1*	5.2	3.4	53.2*
CCCOc1ccc(/C=N/NC(=O)CSc2ccccn2)cc1OC	4.5	-1.4	16.9*	0.3	5.3	9.4
COCCCNc1c2c3c(cccc3[nH]c1=O)C(=O)c1ccccc1-2	8.2	-4.4	48.8*	1.4	-215.9	80.5*
Nc1nc(-c2ccco2)c(-c2ccco2)s1	0.2	-7.4	17.2*	1.8	-23.1	10.2
Cc1nnc(Sc2cc(NCCCO)c([N+](=O)[O-])c3nonc23)s1	1.1	-3.7	21.8*	-0.7	6.6	30.5*
O=C(O)CCc1nc2ccccc2c(=O)[nH]1	1.6	3.3	-10.4	-0.1	-5.5	nt
COc1ccc(N/C=C2\CCc3ccccc3C2=O)cc1	0.4	-4.2	18.0*	3.3	-4.2	13.2
O=C(O)CCCN1C(=O)c2ccc(C(=O)c3cccc([N+](=O)[O-])c3)cc2C1=O	1.0	-6.2	-11.9	-1.4	-2.0	nt
Cc1cccc2c(N=O)c(O)[nH]c12	0.2	5.9	24.4*	0.0	-26.0	52.5*
SMILES	Wee1 degr inh	14-3-3 Bad inh	RBBP9 inh	eIF4E-4G inh	p47phox inh	RBBP9 confirm
COc1ccccc1C(=O)NNC(=O)c1sccc1-n1cccc1	-1.4	-19.9	4.2	-2.8	-6.4	nt
Cc1ccccc1-c1nc(CS(=O)(=O)CC(=O)NCCCN2CCCC2)c(C)o1	1.3	-0.8	-6.4	-2.8	-13.0	nt
CCC(=O)Oc1ccc(C/C(=N\O)c2ccc(O)cc2O)o1	0.5	8.1	30.6*	-2.0	-4.9	51.8*
FC(F)(F)c1ccc(-c2nnc(-c3ccccn3)c(-c3ccccn3)n2)nc1	3.1	-7.9	17.1*	0.0	-2.9	2.7
O=C(CCn1c(=O)[nH]c2ccsc2c1=O)NCc1ccc(F)cc1	-1.7	-10.6	-3.9	-3.5	8.0	nt
Oc1ccc(O)c(-c2cnns2)c1	4.7	3.4	17.8*	3.3	5.2	55.2*
Cc1cc2cc3c(cc2nc1SCC(=O)N1c2ccccc2CC1C)OCO3 (stereo unspecified)	1.2	-5.2	-3.0	4.1	-65.5	nt
